Activity calls are given as the source filed them. The calls are words filed in the database; no cut-off is given here.
Experiments:
[1] = target: T1, Fructose-bisphosphate aldolase, glycosomal (Trypanosoma brucei brucei) (UniProt P07752); assay: Protection of inhibitory activity by DHAP against Trypanosoma brucei aldolase at 0.25 mM after 15 min; design: scale not given: the % may be the effect or the level left
T1 sequence (whole entry): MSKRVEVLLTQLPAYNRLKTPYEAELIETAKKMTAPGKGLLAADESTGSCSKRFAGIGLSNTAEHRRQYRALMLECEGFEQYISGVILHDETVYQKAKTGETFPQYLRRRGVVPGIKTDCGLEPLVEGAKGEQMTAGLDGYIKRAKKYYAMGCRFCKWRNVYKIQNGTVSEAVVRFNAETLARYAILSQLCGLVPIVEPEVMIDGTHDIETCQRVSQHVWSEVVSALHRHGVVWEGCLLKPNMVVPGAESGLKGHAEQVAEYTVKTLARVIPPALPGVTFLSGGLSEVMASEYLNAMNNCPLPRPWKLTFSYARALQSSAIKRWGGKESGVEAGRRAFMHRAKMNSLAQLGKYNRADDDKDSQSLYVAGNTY

[2] = target: T2, Fructose-bisphosphate aldolase A (Oryctolagus cuniculus) (UniProt P00883); assay: Residual activity against rabbit muscle class1 Aldolase at 0.1 mM after 15 min; conditions: Muscle tissue
T2 sequence (whole entry): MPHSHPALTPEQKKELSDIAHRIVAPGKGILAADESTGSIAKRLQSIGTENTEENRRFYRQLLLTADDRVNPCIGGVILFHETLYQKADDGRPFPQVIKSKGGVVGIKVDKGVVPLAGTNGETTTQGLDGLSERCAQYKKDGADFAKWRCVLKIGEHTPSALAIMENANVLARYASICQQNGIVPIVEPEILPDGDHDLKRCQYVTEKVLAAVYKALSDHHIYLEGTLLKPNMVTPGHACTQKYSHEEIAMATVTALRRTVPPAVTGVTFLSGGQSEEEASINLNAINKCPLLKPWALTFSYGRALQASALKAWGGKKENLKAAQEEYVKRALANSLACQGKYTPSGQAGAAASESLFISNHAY

[3] = target: T1, Fructose-bisphosphate aldolase, glycosomal (Trypanosoma brucei brucei); assay: Protection of inhibitory activity by HBP against Trypanosoma brucei aldolase at 0.1 mM after 5 min; design: scale not given: the % may be the effect or the level left
[4] = target: T1, Fructose-bisphosphate aldolase, glycosomal (Trypanosoma brucei brucei); assay: Protection of inhibitory activity by DHAP against Trypanosoma brucei aldolase at 0.25 mM after 5 min; design: scale not given: the % may be the effect or the level left
[5] = target: T2, Fructose-bisphosphate aldolase A (Oryctolagus cuniculus); assay: Residual activity against rabbit muscle class1 Aldolase at 0.1 mM after 5 min; conditions: Muscle tissue
[6] = target: T1, Fructose-bisphosphate aldolase, glycosomal (Trypanosoma brucei brucei); assay: Inhibitory activity against mutated recombinant Trypanosoma brucei aldolase K116M
[7] = target: T1, Fructose-bisphosphate aldolase, glycosomal (Trypanosoma brucei brucei); assay: Protection of inhibitory activity by HBP against Trypanosoma brucei aldolase at 1 mM after 15 min; design: scale not given: the % may be the effect or the level left
[8] = target: T2, Fructose-bisphosphate aldolase A (Oryctolagus cuniculus); assay: Residual activity against rabbit muscle class1 Aldolase at 1 mM after 15 min; conditions: Muscle tissue
[9] = target: Fructose-bisphosphate aldolase B (Homo sapiens) (UniProt P05062); assay: Residual activity against human liver class1 Aldolase at 100 uM after 15 min
[10] = target: T3, Fructose-bisphosphate aldolase, glycosomal (Trypanosoma brucei brucei, UniProt P07752); assay: Inhibition of Trypanosoma brucei class1 Aldolase
T3 sequence (P07752 whole entry): T1 sequence (whole entry)

[11] = target: T1, Fructose-bisphosphate aldolase, glycosomal (Trypanosoma brucei brucei); assay: Protection of inhibitory activity by DHAP against Trypanosoma brucei aldolase at 10 mM after 15 min; design: scale not given: the % may be the effect or the level left
[12] = target: T1, Fructose-bisphosphate aldolase, glycosomal (Trypanosoma brucei brucei); assay: Protection of inhibitory activity by NBP against Trypanosoma brucei aldolase at 1 mM after 5 min; design: scale not given: the % may be the effect or the level left
[13] = target: T1, Fructose-bisphosphate aldolase, glycosomal (Trypanosoma brucei brucei); assay: Residual activity against Trypanosoma brucei class1 Aldolase at 0.5 mM after 15 min
[14] = target: T1, Fructose-bisphosphate aldolase, glycosomal (Trypanosoma brucei brucei); assay: Protection of inhibitory activity by NBP against Trypanosoma brucei aldolase at 1 mM after 15 min; design: scale not given: the % may be the effect or the level left
[15] = target: T1, Fructose-bisphosphate aldolase, glycosomal (Trypanosoma brucei brucei); assay: Protection of inhibitory activity by DHAP against Trypanosoma brucei aldolase at 1 mM after 5 min; design: scale not given: the % may be the effect or the level left
[16] = target: T1, Fructose-bisphosphate aldolase, glycosomal (Trypanosoma brucei brucei); assay: Protection of inhibitory activity by DHAP against Trypanosoma brucei aldolase at 0.5 mM after 15 min; design: scale not given: the % may be the effect or the level left
[17] = target: T1, Fructose-bisphosphate aldolase, glycosomal (Trypanosoma brucei brucei); assay: Protection of inhibitory activity by FBP against Trypanosoma brucei aldolase at 10 mM after 15 min; design: scale not given: the % may be the effect or the level left
[18] = target: T4, Fructose-1,6-bisphospate aldolase (Leishmania mexicana) (UniProt Q9U5N6); assay: Residual activity against Leishmania mexicana class1 Aldolase at 100 uM after 15 min
T4 sequence (whole entry): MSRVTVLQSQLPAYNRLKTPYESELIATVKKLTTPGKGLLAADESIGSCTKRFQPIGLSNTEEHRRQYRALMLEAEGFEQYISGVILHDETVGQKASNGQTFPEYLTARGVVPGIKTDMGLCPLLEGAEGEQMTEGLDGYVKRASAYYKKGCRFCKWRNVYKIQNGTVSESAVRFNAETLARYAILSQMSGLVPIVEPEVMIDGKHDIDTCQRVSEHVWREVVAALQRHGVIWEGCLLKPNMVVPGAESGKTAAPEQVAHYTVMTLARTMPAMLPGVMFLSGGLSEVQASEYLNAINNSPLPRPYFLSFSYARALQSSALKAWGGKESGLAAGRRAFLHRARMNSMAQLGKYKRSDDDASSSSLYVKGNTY
Summary of the method: (§1)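 Aldolases from different sources, including mammalian (human liver) and protozoan parasite enzymes, were each incubated at 0.2 mg/mL with the inhibitor at 100 µM. Residual enzyme activity was then measured.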

[19] = target: T1, Fructose-bisphosphate aldolase, glycosomal (Trypanosoma brucei brucei); assay: Protection of inhibitory activity by DHAP against Trypanosoma brucei aldolase at 1 mM after 15 min; design: scale not given: the % may be the effect or the level left
[20] = target: T1, Fructose-bisphosphate aldolase, glycosomal (Trypanosoma brucei brucei); assay: Protection of inhibitory activity by HBP against Trypanosoma brucei aldolase at 1 mM after 5 min; design: scale not given: the % may be the effect or the level left
[21] = target: T1, Fructose-bisphosphate aldolase, glycosomal (Trypanosoma brucei brucei); assay: Residual activity against Trypanosoma brucei class1 Aldolase at 100 uM after 15 min; summary of the method: as §1
[22] = target: T5, Aldolase (Plasmodium falciparum) (UniProt Q27744); assay: Residual activity against Plasmodium falciparum class1 Aldolase at 100 uM after 15 min; summary of the method: as §1
T5 sequence (whole entry): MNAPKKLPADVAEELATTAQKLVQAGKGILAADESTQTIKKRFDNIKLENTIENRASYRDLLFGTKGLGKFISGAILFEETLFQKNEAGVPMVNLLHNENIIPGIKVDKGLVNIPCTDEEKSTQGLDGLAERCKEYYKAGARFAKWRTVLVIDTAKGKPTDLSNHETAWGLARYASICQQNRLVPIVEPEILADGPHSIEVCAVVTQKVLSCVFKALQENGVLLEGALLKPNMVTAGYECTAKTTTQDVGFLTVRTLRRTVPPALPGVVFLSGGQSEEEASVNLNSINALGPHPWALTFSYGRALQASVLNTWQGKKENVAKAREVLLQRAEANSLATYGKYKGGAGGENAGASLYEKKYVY

[23] = target: T1, Fructose-bisphosphate aldolase, glycosomal (Trypanosoma brucei brucei); assay: Residual activity against Trypanosoma brucei class1 Aldolase at 0.5 mM after 5 min
[24] = target: T2, Fructose-bisphosphate aldolase A (Oryctolagus cuniculus); assay: Residual activity against rabbit muscle class1 Aldolase at 1 mM after 5 min; conditions: Muscle tissue
[25] = target: T1, Fructose-bisphosphate aldolase, glycosomal (Trypanosoma brucei brucei); assay: Protection of inhibitory activity by DHAP against Trypanosoma brucei aldolase at 10 mM after 5 min; design: scale not given: the % may be the effect or the level left
[26] = target: T1, Fructose-bisphosphate aldolase, glycosomal (Trypanosoma brucei brucei); assay: Protection of inhibitory activity by FBP against Trypanosoma brucei aldolase at 1 mM after 5 min; design: scale not given: the % may be the effect or the level left
[27] = target: T1, Fructose-bisphosphate aldolase, glycosomal (Trypanosoma brucei brucei); assay: Protection of inhibitory activity by FBP against Trypanosoma brucei aldolase at 1 mM after 15 min; design: scale not given: the % may be the effect or the level left
[28] = target: T1, Fructose-bisphosphate aldolase, glycosomal (Trypanosoma brucei brucei); assay: Protection of inhibitory activity by DHAP against Trypanosoma brucei aldolase at 0.5 mM after 5 min; design: scale not given: the % may be the effect or the level left
[29] = target: T1, Fructose-bisphosphate aldolase, glycosomal (Trypanosoma brucei brucei); assay: Residual activity against Trypanosoma brucei class1 Aldolase at 0.02 mM after 15 min
[30] = target: T1, Fructose-bisphosphate aldolase, glycosomal (Trypanosoma brucei brucei); assay: Protection of inhibitory activity by HBP against Trypanosoma brucei aldolase at 0.1 mM after 15 min; design: scale not given: the % may be the effect or the level left
[31] = target: T1, Fructose-bisphosphate aldolase, glycosomal (Trypanosoma brucei brucei); assay: Residual activity against Trypanosoma brucei class1 Aldolase at 0.02 mM after 5 min
[32] = target: T1, Fructose-bisphosphate aldolase, glycosomal (Trypanosoma brucei brucei); assay: Protection of inhibitory activity by FBP against Trypanosoma brucei aldolase at 10 mM after 5 min; design: scale not given: the % may be the effect or the level left

Fructose-bisphosphate aldolase B (Homo sapiens), sequence (P05062 whole entry, looked up): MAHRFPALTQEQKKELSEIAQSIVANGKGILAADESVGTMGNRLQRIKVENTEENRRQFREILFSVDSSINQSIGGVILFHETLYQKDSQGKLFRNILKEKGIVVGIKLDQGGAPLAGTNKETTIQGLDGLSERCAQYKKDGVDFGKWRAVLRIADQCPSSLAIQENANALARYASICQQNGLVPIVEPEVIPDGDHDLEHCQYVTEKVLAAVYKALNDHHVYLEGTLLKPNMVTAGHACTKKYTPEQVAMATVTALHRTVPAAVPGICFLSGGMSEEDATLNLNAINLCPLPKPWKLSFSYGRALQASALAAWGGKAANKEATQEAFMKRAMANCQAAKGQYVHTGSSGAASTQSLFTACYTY

O=Cc1c(O)ccc2cc(OP(=O)(O)O)ccc12
Activity [1]: 48% | Activity [2]: 100% | Activity [3]: 100% | Activity [4]: 56% | Activity [5]: 100% | inhibition [6]: inactive | Activity [7]: 100% | Activity [8]: 80% | Activity [9]: 100% | Ki [10]: 23 µM | Activity [11]: 70% | Activity [12]: 100% | Activity [13]: 0% | Activity [14]: 100% | Activity [15]: 60% | Activity [16]: 44% | Activity [17]: 89% | Activity [18]: 15% | Activity [19]: 52% | Activity [20]: 100% | Activity [21]: < 0.5% | Activity [22]: 30% | Activity [23]: < 20% | Activity [24]: 80% | Activity [25]: 80% | Activity [26]: 80% | Activity [27]: 51% | Activity [28]: 63% | Activity [29]: 50% | Activity [30]: 100% | Activity [31]: 75% | Activity [32]: 100%

Reference: ChEMBL document CHEMBL1138172, “Selective irreversible inhibition of fructose 1,6-bisphosphate aldolase from Trypanosoma brucei” (J Med Chem, 2006)
